Test [1] has as its system Klebsiella pneumoniae. The test is described as follows: Antibacterial activity against carbapenem-resistant Klebsiella pneumoniae isolate 4 expressing beta-lactamase NDM-1 obtained from urine of patient by liquid microdilution method. In kind it is functional. Conditions: for MIC: isolate 4, Urine. An outline of the steps: (§1)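 Liquid broth microdilution at 37°C gives the MIC against each clinical isolate; results are interpreted per CLSI guidelines.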
(In general: Dilution methods test growth across graded concentrations, often in twofold steps.)

Test [2] relates to Klebsiella pneumoniae. Nature of the test: Antibacterial activity against carbapenem-resistant Klebsiella pneumoniae isolate 5 expressing beta-lactamase NDM-1 obtained from urine of patient by liquid microdilution method. In kind it is functional. Conditions: for MIC: isolate 5, Urine. An outline of the steps: as §1
Test [3] has as its system Klebsiella pneumoniae. Nature of the test: Antibacterial activity against carbapenem-resistant Klebsiella pneumoniae isolate 7 expressing beta-lactamase NDM-1 obtained from urine of patient by liquid microdilution method. Conditions: for MIC: isolate 7, Urine. It is filed as functional. The method in brief:
as §1

In test [4] the test system is Escherichia coli. The test is described as follows: Antimicrobial activity against Escherichia coli J53. It is filed as functional. The method in brief: (§2)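 Strains: azide-resistant E. coli J53 recipient and its transconjugant. The transconjugant came from conjugation with K. pneumoniae Kp7 donor, selected on ceftazidime (30 µg/ml) plus azide (100 µg/ml). MICs were by Etest on Mueller-Hinton agar and by liquid microdilution at 37°C, interpreted per CLSI.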

The test system of test [5] is Escherichia coli. The test is described as follows: Antimicrobial activity against Escherichia coli J53 harboring Klebsiella pneumoniae Kp7 beta-lactamase NDM-1. In kind it is functional. The method in brief:
as §2

Test [6] concerns Klebsiella pneumoniae. Nature of the test: Antibacterial activity against carbapenem-resistant Klebsiella pneumoniae isolate 1 expressing beta-lactamase NDM-1 obtained from urine of patient by Etest. Conditions: for MIC: isolate 1, Urine. It is filed as functional. The method in brief: (§3)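 Etest strips on Mueller-Hinton agar at 37°C give the MIC against each clinical isolate; susceptibility is interpreted per CLSI guidelines.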

For test [7], the system named is Klebsiella pneumoniae. Nature of the test: Antibacterial activity against carbapenem-resistant Klebsiella pneumoniae isolate 2 expressing beta-lactamase NDM-1 obtained from urine of patient by Etest. It is filed as functional. The conditions noted are these: for MIC: isolate 2, Urine. An outline of the steps: as §3
The subject of test [8] is Klebsiella pneumoniae. Nature of the test: Antibacterial activity against carbapenem-resistant Klebsiella pneumoniae isolate 3 expressing beta-lactamase NDM-1 obtained from urine of patient by Etest. It is filed as functional. Conditions: for MIC: isolate 3, Urine. The method in brief:
as §3

The test system of test [9] is Klebsiella pneumoniae. The test is described as follows: Antibacterial activity against carbapenem-resistant Klebsiella pneumoniae isolate 4 expressing beta-lactamase NDM-1 obtained from urine of patient by Etest. In kind it is functional. Conditions: for MIC: isolate 4, Urine. The method in brief: as §3
The subject of test [10] is Klebsiella pneumoniae. Nature of the test: Antibacterial activity against carbapenem-resistant Klebsiella pneumoniae isolate 5 expressing beta-lactamase NDM-1 obtained from urine of patient by Etest. In kind it is functional. The conditions noted are these: for MIC: isolate 5, Urine. An outline of the steps:
as §3

Test [11] concerns Klebsiella pneumoniae. Nature of the test: Antibacterial activity against carbapenem-resistant Klebsiella pneumoniae isolate 7 expressing beta-lactamase NDM-1 obtained from urine of patient by Etest. It is filed as functional. Conditions: for MIC: isolate 7, Urine. An outline of the steps: as §3
The test system of test [12] is Klebsiella pneumoniae. The test is described as follows: Antibacterial activity against carbapenem-resistant Klebsiella pneumoniae isolate 1 expressing beta-lactamase NDM-1 obtained from urine of patient by liquid microdilution method. In kind it is functional. Conditions: for MIC: isolate 1, Urine. The method in brief: as §1
In test [13] the test system is Klebsiella pneumoniae. The test is described as follows: Antibacterial activity against carbapenem-resistant Klebsiella pneumoniae isolate 2 expressing beta-lactamase NDM-1 obtained from urine of patient by liquid microdilution method. It is filed as functional. The conditions noted are these: for MIC: isolate 2, Urine. An outline of the steps: as §1
The subject of test [14] is Klebsiella pneumoniae. Nature of the test: Antibacterial activity against carbapenem-resistant Klebsiella pneumoniae isolate 3 expressing beta-lactamase NDM-1 obtained from urine of patient by liquid microdilution method. In kind it is functional. Conditions: for MIC: isolate 3, Urine. The method in brief:
as §1

Test [15] relates to Klebsiella pneumoniae. The test is described as follows: Antibacterial activity against carbapenem-resistant Klebsiella pneumoniae isolate 6 expressing beta-lactamase NDM-1 obtained from urethral pus of patient by Etest. The conditions noted are these: for MIC: isolate 6, Urethral pus.
In test [16] the test system is Klebsiella pneumoniae. The test is described as follows: Antibacterial activity against carbapenem-resistant Klebsiella pneumoniae isolate 6 expressing beta-lactamase NDM-1 obtained from urethral pus of patient by liquid microdilution method. Conditions: for MIC: isolate 6, Urethral pus.

Converted amounts (≈) assume the structure as drawn. The source made the active and inactive calls. No cut-off for these calls is given here.

`C[C@@H](O)[C@H]1C(=O)N2C(C(=O)O)=C(SCCNC=N)C[C@H]12` [IMIPENEM ANHYDROUS]: the MIC in test [1] is over 32 µg/mL; in test [2] it was over 32 µg/mL; in test [3], over 32 µg/mL; in test [4], 0.12 µg/mL (≈ 0.401 µM); in [5], 4 µg/mL (≈ 13.4 µM); in test [6], over 32 µg/mL. The MIC in [7], in test [8], in test [9], in [10], in [11] and in test [12] was over 32 µg/mL in each case. The MIC in test [13], in test [14], in [15] and in [16] was over 32 µg/mL throughout.

On to `C[C@@H]1O[C@@H]1P(=O)(O)O`, for which the result in test [1], in test [2], in test [3], in test [6], in [7] and in [8] was inactive. Further, the outcome in [9], in [10], in [11], in test [12], in test [13] and in test [14] was inactive. Moreover, the outcome in test [15] and in test [16] was inactive.

As for `CO[C@H]1/C=C/O[C@@]2(C)Oc3c(C)c(O)c4c(O)c(c(/C=N/N5CCN(C)CC5)c(O)c4c3C2=O)NC(=O)/C(C)=C\C=C\[C@H](C)[C@H](O)[C@@H](C)[C@@H](O)[C@@H](C)[C@H](OC(C)=O)[C@@H]1C` [RIFAMPIN], the minimum inhibitory concentration (MIC) in [1], in test [2], in test [3], in test [6], in [7] and in [8] was over 32 µg/mL in each case. The MIC in [9], in test [10], in test [11], in [12], in test [13] and in [14] was over 32 µg/mL throughout. For the same molecule, the MIC in [15] and in test [16] was over 32 µg/mL each time.

For `C[C@@H](O)[C@H]1C(=O)N2C(C(=O)O)=C(S[C@@H]3CN[C@H](C(=O)Nc4cccc(C(=O)O)c4)C3)[C@H](C)[C@H]12` [ERTAPENEM], the MIC is over 32 µg/mL in [1]; over 32 µg/mL in [2]; over 32 µg/mL in test [3]; 0.12 µg/mL (≈ 0.252 µM) in test [4]; 1.5 µg/mL (≈ 3.15 µM) in [5]; over 32 µg/mL in [6]. In addition, the MIC in test [7], in test [8], in test [9], in test [10], in [11] and in [12] was over 32 µg/mL in each case. The MIC in test [13], in [14], in test [15] and in test [16] was over 32 µg/mL each time.

As to `C[C@@H](O)[C@H]1C(=O)N2C(C(=O)O)=C(S[C@@H]3CN[C@H](C(=O)N(C)C)C3)[C@H](C)[C@H]12` [MEROPENEM], the MIC is over 32 µg/mL in test [1]; over 32 µg/mL in test [2]; over 32 µg/mL in test [3]; 0.12 µg/mL (≈ 0.313 µM) in test [4]; 1.5 µg/mL (≈ 3.91 µM) in [5]; over 32 µg/mL in test [6]. Besides, the MIC in [7], in test [8], in test [9], in test [10], in test [11] and in [12] was over 32 µg/mL each time. For the same molecule, the MIC in test [13], in [14], in test [15] and in test [16] was over 32 µg/mL throughout.

As to `CN(C)c1cc(NC(=O)CNC(C)(C)C)c(O)c2c1C[C@H]1C[C@H]3[C@H](N(C)C)C(O)=C(C(N)=O)C(=O)[C@@]3(O)C(O)=C1C2=O` [TIGECYCLINE], the MIC in test [6], in [7], in test [8], in test [9], in [10] and in test [11] was 0.5 µg/mL (≈ 0.854 µM) in each case. In test [15], this molecule displayed an MIC of 0.5 µg/mL (≈ 0.854 µM).

Regarding `O=C1CN(/N=C/c2ccc([N+](=O)[O-])o2)C(=O)N1`, the result in test [1], in test [2], in [3], in [6], in test [7] and in test [8] was inactive. The outcome in test [9], in [10], in [11], in test [12], in test [13] and in test [14] was inactive. For the same molecule, the outcome in test [15] and in test [16] was inactive.

For `O=C(N[C@H](CO)[C@H](O)c1ccc([N+](=O)[O-])cc1)C(Cl)Cl`, the outcome in [1], in test [2], in test [3], in test [6], in [7] and in test [8] was inactive. Besides, the result in [9], in test [10], in test [11], in [12], in test [13] and in [14] was inactive. For the same molecule, the result in [15] and in test [16] was inactive.

For the molecule `C[C@@H](O)[C@H]1C(=O)N2C(C(=O)O)=C(S[C@@H]3CN[C@H](CNS(N)(=O)=O)C3)[C@H](C)[C@H]12` [DORIPENEM], the MIC in test [1] was over 32 µg/mL; in [2] it was over 32 µg/mL; in test [3], over 32 µg/mL; in test [4], 0.12 µg/mL (≈ 0.285 µM); in test [5], 1.5 µg/mL (≈ 3.57 µM); in test [6] it was over 32 µg/mL. For the same molecule, the MIC in test [7], in [8], in [9], in [10], in test [11] and in test [12] was over 32 µg/mL each time. The MIC in test [13], in test [14], in test [15] and in test [16] was over 32 µg/mL in each case.

The MIC is the lowest concentration found to suppress growth.

The values are drawn from ChEMBL document CHEMBL1687843, “Detection of NDM-1-producing Klebsiella pneumoniae in Kenya” (2011).
